Assay results published in ChEMBL document CHEMBL1131082, “Discovery and preliminary SAR studies of a novel, nonsteroidal progesterone receptor antagonist pharmacophore” (J Med Chem, 1998).

Experiments:
Progesterone receptor [1] = molecular target: T1, Progesterone receptor (Homo sapiens, UniProt P06401); experiment: Binding affinity against Baculovirus-Expressed hPR-A
T1 sequence (P06401 whole entry): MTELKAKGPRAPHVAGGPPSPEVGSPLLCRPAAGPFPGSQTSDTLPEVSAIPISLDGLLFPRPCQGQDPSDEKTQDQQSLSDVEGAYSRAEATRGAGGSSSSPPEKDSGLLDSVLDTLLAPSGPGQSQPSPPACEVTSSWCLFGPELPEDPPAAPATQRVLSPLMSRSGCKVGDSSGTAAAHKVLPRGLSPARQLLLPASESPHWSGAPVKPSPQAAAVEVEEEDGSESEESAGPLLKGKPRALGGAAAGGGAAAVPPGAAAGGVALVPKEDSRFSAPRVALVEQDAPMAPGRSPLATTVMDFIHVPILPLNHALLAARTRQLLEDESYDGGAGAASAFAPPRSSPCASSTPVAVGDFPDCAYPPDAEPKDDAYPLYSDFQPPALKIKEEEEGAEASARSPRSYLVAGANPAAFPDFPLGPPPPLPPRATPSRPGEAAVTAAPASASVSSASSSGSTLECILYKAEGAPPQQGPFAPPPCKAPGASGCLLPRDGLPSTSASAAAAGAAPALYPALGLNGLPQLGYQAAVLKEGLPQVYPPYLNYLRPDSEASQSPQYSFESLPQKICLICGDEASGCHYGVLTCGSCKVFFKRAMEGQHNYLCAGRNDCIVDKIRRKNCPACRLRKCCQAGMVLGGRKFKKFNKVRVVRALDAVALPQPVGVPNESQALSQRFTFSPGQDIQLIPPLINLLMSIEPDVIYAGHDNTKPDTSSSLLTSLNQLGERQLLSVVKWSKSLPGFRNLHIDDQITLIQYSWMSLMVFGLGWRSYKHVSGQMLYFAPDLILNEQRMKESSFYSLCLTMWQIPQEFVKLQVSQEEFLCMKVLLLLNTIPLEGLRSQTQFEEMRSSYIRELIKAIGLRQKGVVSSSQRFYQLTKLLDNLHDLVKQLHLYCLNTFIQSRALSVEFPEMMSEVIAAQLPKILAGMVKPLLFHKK

Progesterone receptor [2] = molecular target: T1, Progesterone receptor; experiment: In vitro antagonist activity against human progesterone receptor isoform B(hPR-B) in mammalian(CV-1) cells; type: functional, cell-based
[3] = molecular target: Estrogen receptor (Homo sapiens) (UniProt Q92731+P03372)
[4] = molecular target: T2, Mineralocorticoid receptor (Homo sapiens) (UniProt P08235); experiment: Antagonist activity against Mineralocorticoid receptor; type: functional
T2 sequence (whole entry): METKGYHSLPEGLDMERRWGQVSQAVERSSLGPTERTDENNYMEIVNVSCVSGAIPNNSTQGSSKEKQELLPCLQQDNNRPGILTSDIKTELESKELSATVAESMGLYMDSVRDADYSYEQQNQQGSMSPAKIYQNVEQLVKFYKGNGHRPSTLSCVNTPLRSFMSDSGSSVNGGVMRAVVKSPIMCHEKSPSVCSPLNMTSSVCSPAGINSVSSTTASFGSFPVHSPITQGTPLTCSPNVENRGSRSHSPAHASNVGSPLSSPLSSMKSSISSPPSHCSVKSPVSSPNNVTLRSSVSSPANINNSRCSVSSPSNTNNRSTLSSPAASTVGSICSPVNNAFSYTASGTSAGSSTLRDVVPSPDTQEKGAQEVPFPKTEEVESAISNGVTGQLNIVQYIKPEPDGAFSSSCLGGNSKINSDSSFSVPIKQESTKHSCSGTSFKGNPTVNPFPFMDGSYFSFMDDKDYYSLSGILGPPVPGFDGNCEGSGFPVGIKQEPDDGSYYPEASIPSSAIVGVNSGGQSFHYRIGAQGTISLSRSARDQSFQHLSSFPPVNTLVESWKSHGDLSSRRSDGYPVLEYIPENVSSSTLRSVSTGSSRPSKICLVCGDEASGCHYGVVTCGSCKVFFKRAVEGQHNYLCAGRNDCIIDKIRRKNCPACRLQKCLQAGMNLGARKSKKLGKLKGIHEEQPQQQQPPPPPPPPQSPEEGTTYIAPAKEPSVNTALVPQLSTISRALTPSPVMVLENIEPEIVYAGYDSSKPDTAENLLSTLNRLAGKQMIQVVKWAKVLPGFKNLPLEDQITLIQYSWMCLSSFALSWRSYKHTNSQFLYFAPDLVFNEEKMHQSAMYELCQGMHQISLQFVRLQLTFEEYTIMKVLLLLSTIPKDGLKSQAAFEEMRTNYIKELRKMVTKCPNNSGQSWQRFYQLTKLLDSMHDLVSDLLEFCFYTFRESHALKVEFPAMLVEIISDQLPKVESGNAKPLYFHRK
How it was run: (§1)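 hMR antagonist cotransfection assay run with an EC50 concentration of aldosterone as agonist. Potency is the IC50. Efficacy is % of maximal inhibition. Values are the mean ± SEM of at least two independent experiments, or one experiment where marked.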

[5] = molecular target: T3, Androgen receptor (Homo sapiens) (UniProt P10275)
T3 sequence (whole entry): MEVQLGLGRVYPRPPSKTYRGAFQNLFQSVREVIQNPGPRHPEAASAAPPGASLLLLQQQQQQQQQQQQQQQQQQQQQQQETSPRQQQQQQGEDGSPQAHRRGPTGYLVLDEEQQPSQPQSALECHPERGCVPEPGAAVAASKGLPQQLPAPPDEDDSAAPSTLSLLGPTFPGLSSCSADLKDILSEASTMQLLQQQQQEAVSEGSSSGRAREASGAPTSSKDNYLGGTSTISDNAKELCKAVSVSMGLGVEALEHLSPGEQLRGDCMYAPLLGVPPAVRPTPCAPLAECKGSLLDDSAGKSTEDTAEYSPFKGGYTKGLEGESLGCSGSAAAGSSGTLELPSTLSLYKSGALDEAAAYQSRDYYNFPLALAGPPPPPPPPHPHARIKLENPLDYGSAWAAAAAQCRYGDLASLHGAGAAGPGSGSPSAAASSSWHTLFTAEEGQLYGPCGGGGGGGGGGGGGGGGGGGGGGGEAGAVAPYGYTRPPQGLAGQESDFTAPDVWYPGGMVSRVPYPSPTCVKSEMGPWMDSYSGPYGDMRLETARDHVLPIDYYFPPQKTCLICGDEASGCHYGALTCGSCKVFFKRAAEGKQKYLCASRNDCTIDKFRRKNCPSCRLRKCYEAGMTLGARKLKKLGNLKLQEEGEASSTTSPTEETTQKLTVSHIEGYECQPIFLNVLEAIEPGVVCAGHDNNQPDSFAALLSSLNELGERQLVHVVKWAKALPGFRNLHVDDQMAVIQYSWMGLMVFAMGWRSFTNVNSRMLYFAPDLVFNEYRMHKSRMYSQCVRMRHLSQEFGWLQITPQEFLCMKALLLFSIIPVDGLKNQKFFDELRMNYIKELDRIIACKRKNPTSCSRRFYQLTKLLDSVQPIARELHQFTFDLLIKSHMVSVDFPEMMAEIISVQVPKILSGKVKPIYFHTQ

[6] = molecular target: T2, Mineralocorticoid receptor (Homo sapiens); experiment: Efficacy as percent inhibition of Mineralocorticoid receptor with aldosterone EC50; how it was run: as §1
[7] = molecular target: T4, Glucocorticoid receptor (Homo sapiens) (UniProt P04150)
T4 sequence (whole entry): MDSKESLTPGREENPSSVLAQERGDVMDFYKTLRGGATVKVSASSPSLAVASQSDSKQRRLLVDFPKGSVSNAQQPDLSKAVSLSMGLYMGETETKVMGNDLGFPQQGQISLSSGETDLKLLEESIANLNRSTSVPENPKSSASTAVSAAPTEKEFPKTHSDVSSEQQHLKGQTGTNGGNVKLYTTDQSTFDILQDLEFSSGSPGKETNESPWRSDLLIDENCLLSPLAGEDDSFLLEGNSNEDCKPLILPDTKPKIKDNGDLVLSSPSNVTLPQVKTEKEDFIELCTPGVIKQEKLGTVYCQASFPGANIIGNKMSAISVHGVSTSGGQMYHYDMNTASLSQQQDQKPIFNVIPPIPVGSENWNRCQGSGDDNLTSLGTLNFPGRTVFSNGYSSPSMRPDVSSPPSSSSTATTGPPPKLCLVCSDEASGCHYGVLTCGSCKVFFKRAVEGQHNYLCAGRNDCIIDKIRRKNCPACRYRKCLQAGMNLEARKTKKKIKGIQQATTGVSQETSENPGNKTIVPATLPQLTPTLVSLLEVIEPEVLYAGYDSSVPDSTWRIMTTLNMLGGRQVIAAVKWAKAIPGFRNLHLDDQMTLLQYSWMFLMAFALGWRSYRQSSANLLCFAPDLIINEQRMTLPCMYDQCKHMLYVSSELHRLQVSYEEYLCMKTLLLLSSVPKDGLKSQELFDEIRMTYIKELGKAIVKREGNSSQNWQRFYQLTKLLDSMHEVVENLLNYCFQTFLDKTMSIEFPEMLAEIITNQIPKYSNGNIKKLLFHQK

Compound	Ki (Progesterone receptor [1]) [nM]	IC50 (Progesterone receptor [2]) [nM]	Potency [3] [nM]	Potency [4] [nM]	Potency [5] [nM]	Efficacy [6] [%]	Potency [7] [nM]
CC1=CC(C)(C)Nc2ccc(-c3cc(F)cc(F)c3)cc21	10	79	–	–	–	–	–
CC1=CC(C)(C)Nc2ccc(-c3cc(F)cc([N+](=O)[O-])c3)cc21	5	70	–	–	–	–	–
CC1=CC(C)(C)Nc2ccc(-c3cc(F)cc(C#N)c3)cc21	–	–	> 1000	> 1000	–	80	> 1000
CC1=CC(C)(C)Nc2ccc(-c3ccccc3)cc21	133	783	–	–	–	–	–

The remaining lines, values ahead:

Ki (Progesterone receptor [1]) [nM]	IC50 (Progesterone receptor [2]) [nM]	Potency [3] [nM]	Potency [4] [nM]	Potency [5] [nM]	Efficacy [6] [%]	Potency [7] [nM]	Compound
–	–	> 1000	> 1000	–	–	–	CC#C[C@]1(O)CC[C@H]2[C@@H]3CCC4=CC(=O)CCC4=C3[C@@H](c3ccc(N(C)C)cc3)C[C@@]21C
182	750	–	–	–	–	–	CC1=CC(C)(C)Nc2ccc(-c3cccc(F)c3)cc21
19	38	> 1000	> 1000	227	94	> 1000	CC1=CC(C)(C)Nc2ccc(-c3cccc(C#N)c3)cc21
–	–	–	> 1000	269	–	27	CN(C)c1ccc([C@H]2C[C@]3(C)[C@@H](CC[C@]3(O)CCCO)[C@@H]3CCC4=CC(=O)CCC4=C32)cc1
